According to ChEMBL document CHEMBL4513216, “Probing the Open Global Health Chemical Diversity Library for Multistage-Active Starting Points for Next-Generation Antimalarials” (ACS Infect Dis, 2020):

Assay: Toxicity liver stage against HepG2, at 10uM
Format: cell-based
Parameters: test concentration 10 uM, cell line HepG2-A16-CD81EGFP
Conditions: human, HepG2-A16-CD81EGFP cells; read-out: INHIBITION
How it was run: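 Uninfected HepG2-A16-CD81EGFP cells, 3 × 10^3 per well, 1536-well, plated on prespotted compound at 10 μM final, parasite-free screening media added to match infected plates; puromycin 10 μM positive, DMSO 0.5% negative; run in parallel with 48 h PbLuc assay at 37 °C, 5% CO2; viability by CellTiter-Glo luminescence, normalized to controls.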

## CCCc1ccc2oc(C(=O)N3CCC(O)CC3)c(C)c2c1
  cytotoxicity at 10 µM: 0.361%

## CC(C)NC(=O)c1cccc(Oc2ccc3nncn3n2)c1
  cytotoxicity at 10 µM: -13.3%

## Cn1cnc2ccc(NC(=O)CCCn3cccn3)cc2c1=O
  cytotoxicity at 10 µM: 4.31%

## COCCc1nnc(NC(=O)CSCc2ccccc2)o1
  cytotoxicity at 10 µM: -3.75%

## O=C(NC1CC1)[C@@H]1CCO[C@@H]2CCN(C3CCCC3)C[C@H]21
  cytotoxicity at 10 µM: 13.3%

## CC(=O)N1CCCC2(CN(Cc3ccccc3C(F)(F)F)CCO2)C1 (stereo not given)
  cytotoxicity at 10 µM: 7.28%

## CCOCC1CN(C(=O)c2ccco2)Cc2nn(C)cc21 (stereo not given)
  cytotoxicity at 10 µM: 3.86%

## COc1ccc(-c2c(C)nn3c(=N)c(C#N)n[nH]c23)cc1
  cytotoxicity at 10 µM: -8.26%

## O=C1CSC(c2cccs2)c2cnn(C3CCCC3)c2N1 (stereo not given)
  cytotoxicity at 10 µM: 5.99%

## Cc1nc(N2CCOCC2)nc2c1CCN(C(=O)NC1CCCC1)CC2
  cytotoxicity at 10 µM: 3.41%

## O=C(c1ccc(-c2ccc(O)nc2)s1)N1CCSCC1
  cytotoxicity at 10 µM: 3.96%

## CC(C)NC(=O)C1(Cc2ccccc2-c2ccccc2)CCCNC1 (stereo not given)
  cytotoxicity at 10 µM: 3.05%

## CN([C@@H]1CC[C@@H](N2CCOCC2)[C@@H]1O)S(=O)(=O)c1ccccc1
  cytotoxicity at 10 µM: 2.77%

## CN1CCN(C(=O)CCn2ncc3ccccc32)CC(C(N)=O)C1 (stereo not given)
  cytotoxicity at 10 µM: 4.33%

## Cc1cc(C)nc(N2CCOC(c3cc(CCO)[nH]n3)C2)n1 (stereo not given)
  cytotoxicity at 10 µM: 1.89%

## Cc1c[nH]nc1C1CCCN(C(=O)Cn2cccn2)C1 (stereo not given)
  cytotoxicity at 10 µM: -14.5%

## CN(C)c1cc(C2CCCN(C(=O)Cn3cc(Cl)cn3)C2)ccn1 (stereo not given)
  cytotoxicity at 10 µM: -23.2%

## CCn1ncc(CN2C[C@@H]3CCCN3C[C@H]2CCSC)c1C
  cytotoxicity at 10 µM: -19.1%

## COc1cccc(CC(=O)N2CCCC(c3n[nH]c4nccnc34)C2)c1 (stereo not given)
  cytotoxicity at 10 µM: 4.62%

## CCc1ccccc1C(=O)NS(=O)(=O)CCCC#N
  cytotoxicity at 10 µM: -5.83%

## O=C(Nc1cn[nH]c1)N1CCCCCC1c1ccncc1 (stereo not given)
  cytotoxicity at 10 µM: -3.4%

## CCC(O)CN(Cc1cccc(C(=O)N(C)C)c1)c1ccccc1 (stereo not given)
  cytotoxicity at 10 µM: 0.503%

## O=C(Nc1ccc(-c2csnn2)cc1)N1CCN2CCCCC2C1 (stereo not given)
  cytotoxicity at 10 µM: -7.23%

## Cc1nn(C)c(C)c1OCC(=O)N1CCCc2c(F)ccc(F)c21
  cytotoxicity at 10 µM: 2.27%

## O=S(=O)(NCc1ccnc(-n2ccnc2)c1)c1cncc(F)c1
  cytotoxicity at 10 µM: 1.28%

## CCc1c(C(=O)N2CC(C)OC(C)(C)C2)cnn1-c1ccccn1 (stereo not given)
  cytotoxicity at 10 µM: -2.51%

## Cc1nnc2n1CCN(c1nc3ccccc3o1)C2
  cytotoxicity at 10 µM: 3.51%

## CN(Cc1ccc(Cl)s1)C(=O)NCCC(=O)N1CCCCCC1
  cytotoxicity at 10 µM: -0.691%

## Cc1nnc(CSc2ccc(C(F)(F)F)cn2)o1
  cytotoxicity at 10 µM: -6.51%

## Cn1cc(C(=O)N2CCCC2CCc2ccccc2)cn1 (stereo not given)
  cytotoxicity at 10 µM: 9.84%

## CCc1noc(C)c1C(=O)NCc1cc[nH]n1
  cytotoxicity at 10 µM: 3.44%

## CC(=O)NCCCSC1CCN(c2ccccc2F)C1=O (stereo not given)
  cytotoxicity at 10 µM: -2.45%

## Cc1ccnc(C(NC(=O)c2ccc(O)nc2C)C2CC2)n1 (stereo not given)
  cytotoxicity at 10 µM: -5.3%

## COC(=O)CNC(=O)c1scnc1C
  cytotoxicity at 10 µM: 7.71%

## CCNS(=O)(=O)C1CCN(C(=O)c2ccc(CC)o2)C1 (stereo not given)
  cytotoxicity at 10 µM: 5.45%

## O=C(CCSc1ccccc1)NCCn1nc2ccccn2c1=O
  cytotoxicity at 10 µM: -6.09%

## Cc1nc(C)n(CC2CCCCN2CCCS(C)(=O)=O)n1 (stereo not given)
  cytotoxicity at 10 µM: 5.02%

## CCC(O)CN1CCN(C(=O)CN(C)c2ccc(Cl)cn2)CC1 (stereo not given)
  cytotoxicity at 10 µM: 0.684%

## Cc1ccc(CS(=O)(=O)CC(=O)NCc2ccccc2F)cc1
  cytotoxicity at 10 µM: 0.515%

## CCN1CCC(NC(=O)c2ccc(F)cc2I)CC1
  cytotoxicity at 10 µM: -10%

## CC(C)C(C)(C#N)NC(=O)Cn1cc(C(N)=O)c(-c2ccccc2)n1 (stereo not given)
  cytotoxicity at 10 µM: -8.82%

## COc1ccccc1CNC1(CCO)CCOCC1
  cytotoxicity at 10 µM: 20.5%

## CC(NCC1CCN(CCO)CC1)c1ccc(OC(F)(F)F)cc1 (stereo not given)
  cytotoxicity at 10 µM: -15.1%

## Cc1ccc(CC(=O)Nc2ccc(CS(C)(=O)=O)c(F)c2)cc1
  cytotoxicity at 10 µM: -2.77%

## Cc1nnc2n1CCN(C(=O)CN1C(=O)CCCc3ccccc31)C2
  cytotoxicity at 10 µM: -11.4%

## Cc1nnc(CN(Cc2ccccc2C(F)(F)F)C2CC2)o1
  cytotoxicity at 10 µM: 8.32%

## CN(C)C(=O)Cc1ccccc1NCc1cccc2cccnc12
  cytotoxicity at 10 µM: -1.81%

## CN(C)CCN(Cc1cccc(F)c1)C(=O)c1ccc2nccn2c1
  cytotoxicity at 10 µM: -0.0817%

## O=C(CN1CCCNC1=O)Nc1ccccc1SC(F)(F)F
  cytotoxicity at 10 µM: 12.7%

## O=C(CC1=CCCCC1)NCCc1csc(N2CCCC2)n1
  cytotoxicity at 10 µM: -7.63%

## O=C(CSc1ccc2c(c1)OCCO2)NS(=O)(=O)C1CCCCC1
  cytotoxicity at 10 µM: -3.69%

## COC(=O)[C@H](C)NC(=O)c1cc(-c2cccc(Cl)c2)no1
  cytotoxicity at 10 µM: -7.25%

## CCc1nccn1C1CCCN(C(=O)c2ccc3[nH]cnc3c2)C1 (stereo not given)
  cytotoxicity at 10 µM: -7.66%

## CS(=O)(=O)N1CCO[C@@H]2CN(C(=O)c3cccnc3)C[C@@H]2C1
  cytotoxicity at 10 µM: 7.64%

## c1cnc(NCc2noc3c2CN(c2cnccn2)CC3)nc1
  cytotoxicity at 10 µM: 0.774%

## Cc1cc(C(=O)NC2CCc3c(ccc(=O)n3CC(C)C)C2)no1 (stereo not given)
  cytotoxicity at 10 µM: 7.15%

## CCN(CC)Cc1nc2c(o1)CN(C(=O)c1ccncc1F)C2
  cytotoxicity at 10 µM: -109%

## Cc1cnc(C(=O)N2CCC3(CCCN(c4nncs4)C3)C2)cn1 (stereo not given)
  cytotoxicity at 10 µM: -103%

## c1cncc(CN2CCCC3(COCCN(c4cncnc4)C3)C2)c1 (stereo not given)
  cytotoxicity at 10 µM: -73.3%

## CC1=N[C@@]2(CC[C@@H]3CN(S(=O)(=O)CC(C)C)C[C@@H]32)C(=O)N1CC1CC1
  cytotoxicity at 10 µM: -66.6%

## Cc1cc(N2CCN(C(=O)c3cnn(C(C)C)c3)CC2)cc(C)n1
  cytotoxicity at 10 µM: -15.2%

## CCN(CCO)C[C@@H]1CN(c2cccc(C(F)(F)F)n2)C[C@@H]1CO
  cytotoxicity at 10 µM: 0.855%

## CCOc1ccccc1CC(=O)N1C[C@H](C2CC2)[C@@H](N)C1
  cytotoxicity at 10 µM: -2.45%

## CCn1nc(CC(C)C)cc1C(=O)N1CCC2(CC1)[C@H](O)C[C@@H]2O
  cytotoxicity at 10 µM: -7.2%

## O=C(c1cnc(Nc2ccccc2)nc1)N1CCC(O)(CO)CC1
  cytotoxicity at 10 µM: -0.756%

## O=C(COCc1ccccc1)N1CCN(Cc2ccccc2F)C(=O)C1
  cytotoxicity at 10 µM: -3.19%

## N[C@H]1CN(C(=O)c2ccccc2OCc2ccccc2)C[C@@H]1C1CC1
  cytotoxicity at 10 µM: -3.57%

## COCC1(C(=O)N[C@H]2CN(c3noc(C)n3)C[C@@H]2C2CC2)CCC1
  cytotoxicity at 10 µM: -135%

## CSCC[C@H](N)C(=O)NCc1cc2n(n1)CCCN(C(=O)N(C)C)C2
  cytotoxicity at 10 µM: 9.8%

## COc1ccccc1OC1(C(=O)O)CCN(c2nccnc2OC)CC1
  cytotoxicity at 10 µM: -6.25%

## Cc1cc(C2CCC2)nc(N(C)CCc2ccccn2)n1
  cytotoxicity at 10 µM: -3.09%

## c1cc(-c2ccc(CN3CCC4(CCNCC4)CC3)s2)[nH]n1
  cytotoxicity at 10 µM: -166%

## C=C(C)COc1ccccc1C(=O)NCCc1nncn1C
  cytotoxicity at 10 µM: -3.06%

## O=C(c1coc(COc2ccccc2F)n1)N1CCC[C@H]1CO
  cytotoxicity at 10 µM: 0.835%

## CC(Oc1ccc2c(c1)OCO2)C(=O)N1CCC(c2ncc[nH]2)CC1 (stereo not given)
  cytotoxicity at 10 µM: -2.58%

## Cc1nn(C)c2nc(N(Cc3ccccn3)CC3CCCO3)sc12 (stereo not given)
  cytotoxicity at 10 µM: -1.01%

## Cc1n[nH]c(C)c1Sc1ccccc1NC(=O)CN1CCCC1
  cytotoxicity at 10 µM: -8.7%

## CCN1CC2(CCC1=O)CCN(CCc1nccn1C)CC2
  cytotoxicity at 10 µM: 4.65%

## Cc1cc2nc(C(C)C)cc(NCc3ccncc3)n2n1
  cytotoxicity at 10 µM: 2.63%

## CCn1ccnc1CN(C)C(=O)Cn1ccc2ccccc2c1=O
  cytotoxicity at 10 µM: 2.37%

## COc1ccccc1CN1C(=O)O[C@@H]2CN(c3nccs3)C[C@@H]21
  cytotoxicity at 10 µM: 6.27%

## Cc1ccc(C(=O)N2Cc3ccccc3C2)cc1N1CCNC1=O
  cytotoxicity at 10 µM: -13.9%

## CC(C)n1ccnc1C1CCN(C(=O)c2cc[nH]n2)CC1
  cytotoxicity at 10 µM: -3.28%

## CCCN1CCCn2nc(CNS(=O)(=O)c3cccc(C#N)c3)cc2C1
  cytotoxicity at 10 µM: -2.96%

## Cc1ccsc1[C@@H]1CCN(C(=O)CCC(=O)N2CCCCCC2)C[C@H]1O
  cytotoxicity at 10 µM: -1.72%

## COCCOc1ccc(Cl)c(C(=O)N2CCN(CCO)CC2)n1
  cytotoxicity at 10 µM: -4.33%

## Cc1noc(CN(C)C2CCCN(Cc3noc(C4CC4)n3)C2)n1 (stereo not given)
  cytotoxicity at 10 µM: -2.19%

## O=C(N1CCCC(n2cncn2)C1)C1(c2ccc(Cl)cc2)CCC1 (stereo not given)
  cytotoxicity at 10 µM: -2.11%

## O=C(Nc1ccc(OC2CCCC2)cc1)C1CCCN1c1nccs1 (stereo not given)
  cytotoxicity at 10 µM: -10.2%

## CN(C)c1cc(C(=O)N2CCCCC2)ccn1
  cytotoxicity at 10 µM: -4.63%

## Cc1nc(C2CCCN2CC(=O)NCCOc2cccc(F)c2)no1 (stereo not given)
  cytotoxicity at 10 µM: -16.3%

## O=C(Nc1ncn(CC(=O)N2CCCCCC2)n1)C1CCCC1
  cytotoxicity at 10 µM: -11.2%

## COc1c(CNC(c2ccccc2F)c2nccn2C)c(C)nn1C (stereo not given)
  cytotoxicity at 10 µM: -13.9%

## CCOc1ccccc1OC1CCN(C(=O)c2[nH]nc(C)c2Br)CC1
  cytotoxicity at 10 µM: -8.75%

## CC(=O)c1cccc(OCC(=O)NS(=O)(=O)c2cccs2)c1
  cytotoxicity at 10 µM: -10.5%

## Cc1cnn(CC2CCCCN2C(=O)Cc2ccc(C#N)cc2)c1 (stereo not given)
  cytotoxicity at 10 µM: -7.09%

## CN(C)c1ccc(C(=O)N2CCC(c3n[nH]c(C4CC4)n3)CC2)cc1
  cytotoxicity at 10 µM: -2.42%

## COc1ccccc1OCCNC(=O)N1CCC(n2cncn2)CC1
  cytotoxicity at 10 µM: 1.67%

## CCOc1cccc2c1OCC(C(=O)NS(=O)(=O)c1cncc(Br)c1)=C2
  cytotoxicity at 10 µM: -0.713%

## COc1cn(-c2ccccc2)nc1C(=O)NCCCN1CCCC(C)C1 (stereo not given)
  cytotoxicity at 10 µM: -11.1%

## CCCc1n[nH]c(C2CN(C(=O)c3cc(F)ccc3OC)CCO2)n1 (stereo not given)
  cytotoxicity at 10 µM: -5.58%

## CC(=O)N(Cc1ncc(C(C)C)o1)C1CCN(Cc2nccn2C)C1 (stereo not given)
  cytotoxicity at 10 µM: -3.81%

## Cc1nc(C)n(CC2CCCN(Cc3cccc(C#N)c3)C2)n1 (stereo not given)
  cytotoxicity at 10 µM: -16%

## COc1ccccc1C(O)CNC(=O)Nc1ncccc1C (stereo not given)
  cytotoxicity at 10 µM: -8.65%

## Cc1ccc(-c2ncc(C(=O)NCCNc3ncccn3)s2)c(C)c1
  cytotoxicity at 10 µM: -9.12%

## Cc1cnn(CC2CN(Cc3nc(-c4ccoc4)no3)CCO2)c1 (stereo not given)
  cytotoxicity at 10 µM: -9.63%

## CC(=O)N1CCC2(CC1)CN(C)C(=O)C[C@H]2C(F)(F)F
  cytotoxicity at 10 µM: -161%

## CCCC(=O)N1CCOC2(COCCN(CC(=O)NC)C2)C1 (stereo not given)
  cytotoxicity at 10 µM: -3.58%

## O=C(c1ccc(F)cc1)N1CCC2(CCN(Cc3ccccn3)C2=O)C1 (stereo not given)
  cytotoxicity at 10 µM: -136%

## Cc1ccc(CN2Cc3c(C(=O)N4CCN(C)CC4)nn(C)c3C2)s1
  cytotoxicity at 10 µM: -6.77%
